Positions count from the first letter of the chain named.
What was measured:
Details in all cases: stereoisomer not certain
[1] = target: T1, OR8U1 (Homo sapiens) (UniProt Q8NH10)
T1 sequence (whole entry): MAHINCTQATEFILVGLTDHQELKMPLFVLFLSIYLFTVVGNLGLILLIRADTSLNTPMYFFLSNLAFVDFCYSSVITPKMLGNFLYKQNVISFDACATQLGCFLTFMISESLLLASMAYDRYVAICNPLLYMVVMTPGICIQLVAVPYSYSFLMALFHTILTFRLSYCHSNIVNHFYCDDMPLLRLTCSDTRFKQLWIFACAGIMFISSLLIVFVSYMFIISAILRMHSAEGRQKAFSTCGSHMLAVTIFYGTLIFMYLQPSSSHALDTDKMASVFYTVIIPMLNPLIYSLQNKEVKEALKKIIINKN
In short: (§1)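 Each entry records the cell line, G-protein, co-transfected protein and tags used. Methods varied with the source, often transient luciferase assays in mammalian cell lines. A receptor–molecule pair is called responsive (active) if the original authors judged its signal statistically different from baseline and non-responsive (inactive) otherwise.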

[2] = target: T2, OR8U3 (Homo sapiens) (UniProt Q8NH85)
T2 sequence (whole entry): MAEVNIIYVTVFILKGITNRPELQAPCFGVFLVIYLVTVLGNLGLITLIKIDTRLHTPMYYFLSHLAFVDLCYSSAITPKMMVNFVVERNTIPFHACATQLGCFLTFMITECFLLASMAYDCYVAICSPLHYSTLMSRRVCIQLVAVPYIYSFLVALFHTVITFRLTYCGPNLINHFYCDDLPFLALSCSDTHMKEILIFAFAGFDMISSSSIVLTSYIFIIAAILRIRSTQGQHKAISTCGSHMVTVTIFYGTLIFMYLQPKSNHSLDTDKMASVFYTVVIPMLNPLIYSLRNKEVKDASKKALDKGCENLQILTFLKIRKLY
In short: as §1

[3] = target: T3, OR8U8 (Homo sapiens) (UniProt P0C7N1)
T3 sequence (whole entry): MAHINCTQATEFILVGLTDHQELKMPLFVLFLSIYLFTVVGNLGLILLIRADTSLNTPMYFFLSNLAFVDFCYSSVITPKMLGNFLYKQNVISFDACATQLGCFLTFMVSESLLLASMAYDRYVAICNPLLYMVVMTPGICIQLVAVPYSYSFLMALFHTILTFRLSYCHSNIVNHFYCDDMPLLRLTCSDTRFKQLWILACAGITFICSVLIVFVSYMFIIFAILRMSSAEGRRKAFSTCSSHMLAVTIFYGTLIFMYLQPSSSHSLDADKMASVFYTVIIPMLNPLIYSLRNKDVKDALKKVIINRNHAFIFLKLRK
In short: as §1

[4] = target: T4, OR8U9 (Homo sapiens) (UniProt P0C7N5)
T4 sequence (whole entry): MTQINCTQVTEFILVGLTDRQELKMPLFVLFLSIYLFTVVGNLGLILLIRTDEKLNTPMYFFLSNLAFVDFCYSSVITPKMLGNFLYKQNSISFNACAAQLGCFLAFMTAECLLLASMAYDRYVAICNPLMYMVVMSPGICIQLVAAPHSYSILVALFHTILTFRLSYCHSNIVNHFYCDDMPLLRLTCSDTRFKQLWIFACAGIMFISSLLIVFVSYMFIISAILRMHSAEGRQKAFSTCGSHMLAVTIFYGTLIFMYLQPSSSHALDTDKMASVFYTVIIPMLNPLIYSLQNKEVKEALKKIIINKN
In short: as §1

[5] = target: T5, OR9A2 (Homo sapiens) (UniProt Q8NGT5)
T5 sequence (whole entry): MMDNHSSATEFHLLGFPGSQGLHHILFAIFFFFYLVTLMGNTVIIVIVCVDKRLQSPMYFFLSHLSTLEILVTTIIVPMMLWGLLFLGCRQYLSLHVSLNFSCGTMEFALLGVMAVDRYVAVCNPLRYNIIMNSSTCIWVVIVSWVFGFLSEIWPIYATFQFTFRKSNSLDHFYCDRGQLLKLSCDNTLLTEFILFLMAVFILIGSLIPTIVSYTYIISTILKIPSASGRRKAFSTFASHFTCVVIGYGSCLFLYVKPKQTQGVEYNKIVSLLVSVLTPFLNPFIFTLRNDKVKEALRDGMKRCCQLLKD
In short: as §1

[6] = target: T6, OR9A4 (Homo sapiens) (UniProt Q8NGU2)
T6 sequence (whole entry): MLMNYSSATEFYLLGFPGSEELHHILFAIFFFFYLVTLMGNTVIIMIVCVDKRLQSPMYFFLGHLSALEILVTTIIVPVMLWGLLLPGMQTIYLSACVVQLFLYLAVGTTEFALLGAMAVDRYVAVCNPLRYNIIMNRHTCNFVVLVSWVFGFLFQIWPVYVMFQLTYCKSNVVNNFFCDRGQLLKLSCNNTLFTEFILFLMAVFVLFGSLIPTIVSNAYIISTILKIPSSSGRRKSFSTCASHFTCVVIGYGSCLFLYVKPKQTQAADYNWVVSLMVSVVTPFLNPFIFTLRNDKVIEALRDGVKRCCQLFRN
In short: as §1

[7] = target: T7, OR9G1 (Homo sapiens) (UniProt Q8NH87)
T7 sequence (whole entry): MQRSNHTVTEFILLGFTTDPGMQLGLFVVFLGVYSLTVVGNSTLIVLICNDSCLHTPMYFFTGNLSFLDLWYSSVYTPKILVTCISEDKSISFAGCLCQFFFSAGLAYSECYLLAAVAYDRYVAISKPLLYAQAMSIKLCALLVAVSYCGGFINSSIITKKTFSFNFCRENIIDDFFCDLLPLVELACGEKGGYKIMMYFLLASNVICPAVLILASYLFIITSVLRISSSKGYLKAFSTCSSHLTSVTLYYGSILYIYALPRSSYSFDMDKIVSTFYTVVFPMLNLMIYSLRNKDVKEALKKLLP
In short: as §1

[8] = target: T8, OR9G4 (Homo sapiens) (UniProt Q8NGQ1)
T8 sequence (whole entry): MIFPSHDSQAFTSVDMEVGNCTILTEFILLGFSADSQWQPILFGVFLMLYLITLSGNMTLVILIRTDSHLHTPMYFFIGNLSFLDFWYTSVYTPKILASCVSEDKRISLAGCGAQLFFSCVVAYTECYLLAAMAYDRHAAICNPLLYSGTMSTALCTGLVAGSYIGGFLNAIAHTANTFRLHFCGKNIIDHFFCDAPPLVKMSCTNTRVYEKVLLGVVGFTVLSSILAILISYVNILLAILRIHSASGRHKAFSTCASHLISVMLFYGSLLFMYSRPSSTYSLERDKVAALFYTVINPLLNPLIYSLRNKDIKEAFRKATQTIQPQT
In short: as §1

[9] = target: T9, OR9G9 (Homo sapiens) (UniProt P0C7N8)
T9 sequence (whole entry): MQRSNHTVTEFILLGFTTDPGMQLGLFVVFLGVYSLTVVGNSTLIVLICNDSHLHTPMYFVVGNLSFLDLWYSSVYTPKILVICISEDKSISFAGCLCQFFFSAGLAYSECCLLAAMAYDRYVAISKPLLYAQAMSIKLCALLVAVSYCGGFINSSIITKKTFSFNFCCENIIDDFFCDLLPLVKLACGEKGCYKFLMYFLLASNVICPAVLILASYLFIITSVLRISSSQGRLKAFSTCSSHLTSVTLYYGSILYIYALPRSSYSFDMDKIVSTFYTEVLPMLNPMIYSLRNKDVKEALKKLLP
In short: as §1

[10] = target: T10, OR9I1 (Homo sapiens) (UniProt Q8NGQ6)
T10 sequence (whole entry): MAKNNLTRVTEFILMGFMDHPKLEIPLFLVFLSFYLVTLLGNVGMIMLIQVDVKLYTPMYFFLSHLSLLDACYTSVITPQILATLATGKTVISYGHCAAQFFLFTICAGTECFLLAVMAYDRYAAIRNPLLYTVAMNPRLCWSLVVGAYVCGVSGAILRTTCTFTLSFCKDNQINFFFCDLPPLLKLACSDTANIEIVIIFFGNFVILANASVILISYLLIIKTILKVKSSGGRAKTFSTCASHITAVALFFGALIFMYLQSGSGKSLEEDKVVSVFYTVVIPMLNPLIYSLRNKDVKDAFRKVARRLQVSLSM
In short: as §1

[11] = target: T11, OR9K2 (Homo sapiens) (UniProt Q8NGE7)
T11 sequence (whole entry): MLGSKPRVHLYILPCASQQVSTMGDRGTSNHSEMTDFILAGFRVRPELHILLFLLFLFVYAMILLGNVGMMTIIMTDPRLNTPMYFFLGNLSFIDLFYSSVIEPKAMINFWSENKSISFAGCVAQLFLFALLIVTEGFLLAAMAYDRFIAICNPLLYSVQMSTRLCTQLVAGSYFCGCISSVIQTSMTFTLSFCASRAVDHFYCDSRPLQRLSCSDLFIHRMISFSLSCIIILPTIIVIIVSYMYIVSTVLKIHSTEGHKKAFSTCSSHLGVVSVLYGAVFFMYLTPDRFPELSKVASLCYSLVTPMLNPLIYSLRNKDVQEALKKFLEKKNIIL
In short: as §1

[12] = test system: T12, OR8U8
T12 sequence (whole entry): T3 sequence (whole entry) with V109I, S112C
In short: as §1

[13] = test system: T13, OR8U8; remark: listed apart in the source
T13 sequence (whole entry): T3 sequence (whole entry) with H20R, V109I, R165C
In short: as §1

[14] = test system: T14, OR8U9 T2A Q3H Q293R
T14 sequence (whole entry): T4 sequence (whole entry) with T2A, Q3H, Q293R
In short: as §1

[15] = test system: T15, OR8U9
T15 sequence (whole entry): T4 sequence (whole entry) with Q293R
In short: as §1

[16] = test system: T16, OR9A2 C304Y
T16 sequence (whole entry): T5 sequence (whole entry) with C304Y
In short: as §1

[17] = test system: T17, OR9G4 H6Y N206D V222A
T17 sequence (whole entry): T8 sequence (whole entry) with H6Y, N206D, V222A
In short: as §1

[18] = test system: T18, OR9G4 N206D V222A
T18 sequence (whole entry): T8 sequence (whole entry) with N206D, V222A
In short: as §1

[19] = test system: T19, OR9G9
T19 sequence (whole entry): T9 sequence (whole entry) with C193G
In short: as §1

[20] = test system: T20, OR9K2 R207H
T20 sequence (whole entry): T11 sequence (whole entry) with R207H
In short: as §1

Compound | odorant receptor agonist call [1] | odorant receptor agonist call [2] | odorant receptor agonist call [3] | odorant receptor agonist call [4] | odorant receptor agonist call [5] | odorant receptor agonist call [6] | odorant receptor agonist call [7] | odorant receptor agonist call [8] | odorant receptor agonist call [9] | odorant receptor agonist call [10] | odorant receptor agonist call [11] | odorant receptor agonist call [12] | odorant receptor agonist call [13] | odorant receptor agonist call [14] | odorant receptor agonist call [15] | odorant receptor agonist call [16] | odorant receptor agonist call [17] | odorant receptor agonist call [18] | odorant receptor agonist call [19] | odorant receptor agonist call [20]
CCCCCC(=O)C(C)C(C)=O (stereo unspecified) | inactive | inactive | inactive | inactive | inactive | inactive | inactive | inactive | inactive | inactive | inactive |  |  |  |  |  |  |  |  | 
Cc1cnc(C)c(C)n1 | inactive | inactive |  | inactive | inactive | inactive | inactive | inactive |  | inactive | inactive | inactive | inactive | inactive | inactive | inactive | inactive | inactive | inactive | inactive
CC1=C(O)C(=O)OC1C (stereo unspecified) | inactive | inactive |  | inactive | inactive | inactive | inactive | inactive |  | inactive | inactive | inactive | inactive | inactive | inactive | inactive | inactive | inactive | inactive | inactive
CCCCCC(S)C(C)CO (stereo unspecified) | inactive | inactive | inactive | inactive | inactive | inactive | inactive | inactive | inactive | inactive | inactive |  |  |  |  |  |  |  |  | 
CC1=C(O)C(=O)C(C)O1 (stereo unspecified) | inactive | inactive |  | inactive | inactive | inactive | inactive | inactive |  | inactive | inactive | inactive | inactive | inactive | inactive | inactive | inactive | inactive | inactive | inactive
O=C1CCOc2ccccc21 |  | active |  |  |  |  |  |  |  |  |  |  |  |  |  |  |  |  |  | 
CC1=NC(C)C(C)S1 (stereo unspecified) | inactive | inactive |  | inactive | inactive | inactive | inactive | inactive |  | inactive | inactive | inactive | inactive | inactive | inactive | inactive | inactive | inactive | inactive | inactive
CC(CO)CS (stereo unspecified) | inactive | inactive | inactive | inactive | inactive | inactive | inactive | inactive | inactive | inactive | inactive |  |  |  |  |  |  |  |  | 
O=c1ccc2ccccc2o1 |  | active |  |  |  |  |  |  |  |  |  |  |  |  |  |  |  |  |  | 
CCC(S)C(C)CO (stereo unspecified) | inactive | inactive | inactive | inactive | inactive | inactive | inactive | inactive | inactive | inactive | inactive |  |  |  |  |  |  |  |  | 
CC1CCCCCCCCCCCCC(=O)C1 (stereo unspecified) | inactive | inactive | inactive | inactive | inactive | inactive | inactive | inactive | inactive | inactive | inactive |  |  |  |  |  |  |  |  | 
CC(=O)c1c(C)c([N+](=O)[O-])c(C(C)(C)C)c([N+](=O)[O-])c1C | inactive | inactive | inactive | inactive | inactive | inactive | inactive | inactive | inactive | inactive | inactive |  |  |  |  |  |  |  |  | 
CCCCC(S)C(C)CO (stereo unspecified) | inactive | inactive | inactive | inactive | inactive | inactive | inactive | inactive | inactive | inactive | inactive |  |  |  |  |  |  |  |  | 
CCC1OC(=O)C(O)=C1C (stereo unspecified) | inactive | inactive |  | inactive | inactive | inactive | inactive | inactive |  | inactive | inactive | inactive | inactive | inactive | inactive | inactive | inactive | inactive | inactive | inactive
CCCC(S)CCOC(C)=O (stereo unspecified) | inactive | inactive |  | inactive | inactive | inactive | inactive | inactive |  | inactive | inactive | inactive | inactive | inactive | inactive | inactive | inactive | inactive | inactive | inactive
CCC1OC(C)=C(O)C1=O (stereo unspecified) | inactive | inactive |  | inactive | inactive | inactive | inactive | inactive |  | inactive | inactive | inactive | inactive | inactive | inactive | inactive | inactive | inactive | inactive | inactive
CCCCCCC=CCCC=O | inactive | inactive | inactive | inactive | inactive | inactive | inactive | inactive | inactive | inactive |  |  |  | inactive | inactive | inactive | inactive | inactive |  | inactive
